# SKKanGAS inh = blocks kanamycin growth of S. pyogenes SKKanGAS strain; inhibition, % at 7.5 µM; 300,000 compounds, 1.3% hits; BacTiter-Glo, 6 h;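 active means mean replicate score, as percent of positive control median, at least 50; inconclusive means mean below 50 but one replicate at or above 50; inactive means mean and every replicate below 50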;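 further: strain carries kanamycin resistance gene driven by streptokinase promoter and grows in 40 µg/ml kanamycin; loss of luminescence reflects streptokinase promoter inhibition or plain growth inhibition; 0% = median of DMSO wells and 100% = positive control at its reference dose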
# Beta cell apopt = beta cell apoptosis inhibition; INS-1E cytokine-induced death, ATP luminescence, 48 h; percent of positive-control rescue, neutral wells zero; protection from apoptosis, % (concentration not given with the values); 300,000 compounds, 0.8% hits;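 active means Every replicate reaches about 75%, or at least half do and their mean reaches it too, limit read from the data; inconclusive means At least half of replicates reach the limit but their mean does not; inactive means Under half of replicates reach the limit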;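 further: 0% = cytokine-treated negative control wells and 100% = positive control rescue; higher means more ATP so stronger rescue from cytokine killing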
# CSC inhib = blocks cancer stem cells | AID 2717 | cancer stem cell-like cells viability, luminescence | inhibition, % at 7.5 µM | 300,000 compounds, 1.1% hits; in the data active means inhibition above about 75%; inconclusive means no clear call, values can overlap the other calls; tested in HMLE shEcad cells
# CHOP UPR activ = activators of apoptotic arm of unfolded protein response (CHOP); CHO-CHOP luciferase reporter, UPR activation, luminescence; percent of tunicamycin response over DMSO baseline; activation, % at 10 µM; 330,000 compounds, 0.34% hits;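 active means at 10 µM dose, activation of 40% or more, normalized to positive control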;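 further: 100% = tunicamycin at 10 µg/mL and 0% = DMSO alone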
#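 measured by = luciferase luminescence | assay system = CHO-CHOP cells, stable luciferase reporter of PERK-eIF2a-CHOP signalling | amount = 500 reporter cells seeded per well | timing = 6 h compound exposure at 37 °C after overnight seeding | controls = positive tunicamycin 10 µg/mL, negative DMSO alone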
# XBP1 UPR activ = activators of adaptive arm of unfolded protein response (XBP1) | CHO-XBP1 luciferase reporter, IRE1-XBP1 UPR activation, luminescence; percent of tunicamycin response, DMSO as zero | activation, % at 20 µM | 330,000 compounds, 0.33% hits | AID 463104;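 active means versus positive control, 20 µM dose yields 30% or more activation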;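 further: 100% = tunicamycin at 10 µg/mL and 0% = DMSO only wells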
#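 Material: CHO cell line with stable XBP1 luciferase reporter; schedule: 16-18 h cell attachment at 37 °C, then 6 h compound exposure; signal: glow luminescence from Steady-Glo reagent; medium: serum-containing F12 medium, 10% FBS; benchmarks: tunicamycin 10 µg/mL and vehicle-only wells; read-out: percent activation relative to tunicamycin reference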
# Mdm2-MdmX inh = inhibitors of human Mdm2/MdmX interaction; O15151+Q00987; SaOS-2 split-luciferase Mdm2/MdmX complementation, luminescence; inhibition, % at 8 µM; 330,000 compounds, 3% hits;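 active means inhibition of at least 50% at 8 µM in the primary screen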
# Target sequence (O15151 whole entry, looked up): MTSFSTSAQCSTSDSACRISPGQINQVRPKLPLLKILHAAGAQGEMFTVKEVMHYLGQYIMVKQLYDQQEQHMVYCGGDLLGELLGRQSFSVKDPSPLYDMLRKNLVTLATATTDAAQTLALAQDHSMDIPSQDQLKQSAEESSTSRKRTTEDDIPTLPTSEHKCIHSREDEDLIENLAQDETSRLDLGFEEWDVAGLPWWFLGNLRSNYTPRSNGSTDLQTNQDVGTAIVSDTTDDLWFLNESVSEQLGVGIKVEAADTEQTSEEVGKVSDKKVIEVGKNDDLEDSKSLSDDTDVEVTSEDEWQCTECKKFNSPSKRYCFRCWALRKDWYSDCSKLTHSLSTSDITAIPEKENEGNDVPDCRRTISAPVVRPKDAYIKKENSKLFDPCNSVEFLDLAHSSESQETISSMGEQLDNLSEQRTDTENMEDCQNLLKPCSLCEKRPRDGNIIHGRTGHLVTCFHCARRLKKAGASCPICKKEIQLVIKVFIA
# Target sequence (Q00987 whole entry, looked up): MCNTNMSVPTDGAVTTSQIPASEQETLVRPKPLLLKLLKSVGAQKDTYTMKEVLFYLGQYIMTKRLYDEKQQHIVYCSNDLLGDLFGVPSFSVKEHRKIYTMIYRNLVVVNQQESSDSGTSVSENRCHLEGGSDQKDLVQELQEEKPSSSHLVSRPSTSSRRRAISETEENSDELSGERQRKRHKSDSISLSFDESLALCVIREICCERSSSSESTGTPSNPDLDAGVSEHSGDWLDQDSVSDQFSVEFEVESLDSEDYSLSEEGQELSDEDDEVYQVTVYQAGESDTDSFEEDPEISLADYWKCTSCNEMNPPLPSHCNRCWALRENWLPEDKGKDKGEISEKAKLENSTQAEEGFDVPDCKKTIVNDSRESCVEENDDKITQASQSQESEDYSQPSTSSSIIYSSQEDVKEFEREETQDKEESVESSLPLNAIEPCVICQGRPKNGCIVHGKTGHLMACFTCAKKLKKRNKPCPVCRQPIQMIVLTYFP
# UPR CHOP confirm = confirmation of apoptotic unfolded protein response (CHOP) activators; shares compounds with CHOP UPR activ; CHO-CHOP cells, CHOP-luciferase reporter luminescence; percent of tunicamycin response, DMSO as zero; activation, % at 10 µM; 1,000 compounds, 64% hits; in the data active means activation above about 33%;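 further: 0% = DMSO wells and 100% = tunicamycin 10 µg/mL wells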
# UPR XBP1 confirm = adaptive UPR (XBP1) activation, confirmed; shares compounds with XBP1 UPR activ; CHO-XBP1 IRE1-XBP1 luciferase reporter, luminescence; activation, % at 20 µM; 1,000 compounds, 63% hits; AID 485299;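 active means reporter signal at least 30% of the positive control's activation in two or more of four replicate wells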;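 further: plate controls were DMSO negative control for no effect and tunicamycin 10 µg/mL positive control for full effect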
# * marks the source's active call; other numbers are inactive results; ? = inconclusive; / = no result given. Most compounds without a hit are left out; they make up all but 4.8% or so of the library.
SMILES,SKKanGAS inh,Beta cell apopt,CSC inhib,CHOP UPR activ,XBP1 UPR activ,Mdm2-MdmX inh,UPR CHOP confirm,UPR XBP1 confirm
CCN(CC)c1ccc(/C=C2\SC(=O)N(C(C)C)C2=O)o1,-3.9,59.9,10.7,111.7*,-3.5,0.6,14.7,/
O=C1c2ccccc2C(=O)N1/N=C/c1ccc(O)c(O)c1,-4.7,2.2,13.4,53.9*,72.0*,-5.1,18.3,37.2*
CCOC(=O)C1CCN(C(=O)C2CCN(S(=O)(=O)N3CCC4(CC3)OCCO4)CC2)CC1,-0.5,-2.0,-4.2,3.2,-0.4,16.9,/,/
CC(C)Oc1ccc(C(=O)Nc2ccc(NC(=O)c3ccco3)c(Cl)c2)cc1,4.8,-3.5,18.4,0.6,0.7,2.3,/,/
Cc1ccc2[nH]c3c(c2c1)CCCC3C(N)=O (stereo not drawn),-3.5,-1.9,12.1,-1.1,3.8,-0.7,/,/
O=C(N/N=C/c1cccc([N+](=O)[O-])c1)c1cc2c(ccc3ccccc32)o1,-0.6,42.5,1.6,104.0*,39.8*,34.2,76.5*,15.9
COC(=O)c1c(NC(=O)C(C)(C)C)sc2c1C(C(=O)OC)CC2 (stereo not drawn),5.6,3.0,-12.4,1.2,1.4,-20.1,/,/
Cc1cc(NC(=O)Cc2cc(F)cc(F)c2)no1,0.9,-0.9,-6.6,5.6,-1.0,-40.1,/,/
CCOc1ccc(-n2nc3ccc(NC(=O)c4ccc5c(c4)OCCO5)cc3n2)cc1,-0.5,34.9,12.7,73.5*,154.6*,36.5,19.8,121.7*
O=C(N/N=C/c1ccccn1)c1sc2ccccc2c1Cl,33.6,16.9,6.5,178.5*,11.1,7.8,104.4*,/
CC(=O)N(C1CC(C)C(C#N)(C#N)C1(C#N)C#N)N(C)C (stereo not drawn),7.6,-12.8,17.5,71.7*,-7.0,15.2,-8.8,/
COc1cc(C(=O)NCCc2ccc(F)cc2)ccc1OCC(=O)N1CCOCC1,-1.5,/,-3.9,-0.6,3.3,-11.3,/,/
Cc1ccc(C(C[N+](=O)[O-])n2nc(C)cc2C)cc1 (stereo not drawn),21.6,9.7,100.7*,56.8*,55.2*,30.1,82.7*,20.0
COC(=O)c1c(NC(=O)CC2Nc3ccccc3NC2=O)sc(C)c1C (stereo not drawn),0.0,1.9,8.1,159.7*,46.8*,-9.1,40.4*,31.0*
Cc1cccnc1Nc1nc(-c2ccc(O)c(O)c2)cs1,-5.5,0.9,53.2,155.3*,30.5*,-40.9,113.8*,43.1*
COc1ccc2c(c1)CCc1c(C(=O)Nc3cc(C)n(Cc4ccc(Cl)cc4)n3)noc1-2,-6.4,62.6,18.6,107.3*,141.5*,44.8,121.5*,/
Cc1cccc(C)c1NC(=O)COC(=O)COc1ccc2c(C)cc(=O)oc2c1,4.6,-3.2,-3.9,-0.6,-2.5,-16.6,/,/
CC(C)(C)c1ccc(C(=O)NCCC(=O)Nc2ccc3c(c2)OCCO3)cc1,/,/,/,-0.5,-5.3,35.1,/,/
CCCCOC(=O)/C=C\C(=O)NC(N)=O,-6.1,-16.8,11.5,88.1*,-4.7,7.6,121.2*,/
C[C@]12CCC(O)CC1=CCC1C2CC[C@]2(C)/C(=N\NC(N)=S)CCC12 (stereo partly drawn),-5.4,-9.5,-19.4,-0.9,2.5,4.9,/,/
O=C(CCN1C(=O)C2C3C=CC(C4CC34)C2C1=O)Oc1cccc2cccnc12 (stereo not drawn),1.7,-11.0,6.8,71.9*,9.5,7.9,60.2*,/
COc1ccc2c(c1)sc(N)[n+]2Cc1cc(C)cc2cccnc12,-4.1,36.4,59.7,/,/,/,/,/
Cc1ccc(-n2[nH]c(=O)c3cccnc32)cc1,0.2,0.4,-2.8,1.9,2.4,-16.1,/,/
CS(=O)(=O)c1ccc(S(=O)CC(=O)Oc2ccc(Cl)cc2)c([N+](=O)[O-])c1 (stereo not drawn),23.6,45.6,47.3,51.5*,-8.8,39.8,24.2,/
CCOc1ccc2nc(SC3CC(=O)N(c4ccc(C)cc4)C3=O)sc2c1 (stereo not drawn),-1.4,-6.1,-2.6,44.8*,-7.1,9.3,64.6*,/
SMILES,SKKanGAS inh,Beta cell apopt,CSC inhib,CHOP UPR activ,XBP1 UPR activ,Mdm2-MdmX inh,UPR CHOP confirm,UPR XBP1 confirm
Brc1ccc(-c2ccc(/C=N/Nc3nncc(-c4ccccc4)n3)o2)cc1,5.5,16.5,-7.1,59.0*,90.9*,40.4,62.2*,127.9*
CC1(C)CC(=O)C2=C(C1)N=c1s/c(=C/c3ccc(F)c(F)c3)c(=O)n1C2c1ccc(F)cc1 (stereo not drawn),-5.8,-10.0,11.8,40.2*,2.5,45.9,28.9,/
COc1cccc(/C=N/NC(=O)c2ccc3nc[nH]c3c2)c1O,-5.6,3.0,30.3,-0.7,-2.1,8.9,/,/
Cc1ccc(C(=O)Nc2nnc(-c3ccncc3)o2)cc1,2.7,-4.2,2.1,3.3,-0.5,19.1,/,/
O=C(Nc1ccc(-c2nc3ccccc3o2)cc1)c1ccc2c(c1)OCO2,0.8,9.3,-0.4,46.2*,88.1*,-3.9,6.6,23.8
CCOC(=O)c1c(C)oc2c1c(C(c1ccccc1)N1CCOCC1)c(O)c1ccccc12 (stereo not drawn),66.7*,-1.4,56.8,61.6*,10.5,-20.0,72.9*,/
CN1CCC(NC(=S)NC2CC2)CC1,0.3,1.9,-14.3,87.5*,-5.8,-1.9,-1.1,/
COC(=O)C1C(=O)C2=C(CC1C)NC(=O)CC2c1ccccc1 (stereo not drawn),-0.8,-10.5,-17.9,0.8,-1.0,13.3,/,/
CCOC(=O)c1cnc(Nc2nc3ccccc3o2)nc1CSC(=S)N(CC)CC,19.1,19.4,/,126.8*,32.8*,42.4,122.2*,21.3
COC(=O)N1C(=O)[C@](c2ccccc2)(C2CCCCC2)N1C(=O)OC,9.5,1.1,15.8,-0.9,-3.9,46.2,/,/
O=C(/C=C/c1ccc(O)c(O)c1)OCCc1ccccc1,2.7,-2.2,71.4,52.4*,5.7,27.7,145.4*,/
CS(=O)(=O)Oc1ccc2c(c1)O/C(=C\C=C\c1ccccc1)C2=O,3.1,21.6,12.5,154.1*,46.6*,11.6,33.8*,2.2
O=C(N/N=C/c1ccc(O)cc1O)c1ccncc1,-1.8,64.3,70.7,0.8,-2.7,31.3,/,/
COc1ccc2nc(/C(C#N)=C\c3ccc(Oc4ccc([N+](=O)[O-])cn4)cc3)[nH]c2c1,21.5,?,7.7,98.4*,181.6*,43.4,24.1,36.6*
COc1ccc(NC(=S)NC(=O)c2ccc3c(c2)OCCO3)cc1,/,-5.8,-4.1,4.6,2.6,-144.0,/,/

# High-throughput results as filed in PubChem BioAssay.
